Measurements: ChEMBL document CHEMBL1138856, “Synthesis and anti-human immunodeficiency virus activity of 4'-branched (+/-)-4'-thiostavudines” (J Med Chem, 2006)

Experiments:
[1] = test system: Human immunodeficiency virus 1; test: Antiviral activity against HIV1 3B in MT4 cells by MTT assay; format: functional, organism-based
[2] = Cytotoxicity against MT4 cells MTT assay; format: cell-based; conditions: human
Method in brief: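 Mock-infected MT-4 cells were cultured with various compound concentrations in parallel with the antiviral assay (4 days, 37 °C). Viability was read by MTT. The value is the concentration reducing viability by 50%.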

[3] = Human immunodeficiency virus 1, 3B, MT4

| Structure (SMILES) | EC50 ([1]; mt4) [µM] | EC50 [1, 3] [µM] | CC50 [2] [µM] |
| --- | --- | --- | --- |
| C#C[C@@]1(CO)C=C[C@H](n2cc(C)c(=O)[nH]c2=O)S1 (racemic) | 0.74 |  |  |
| Cc1cn([C@H]2C=CC(CO)(CO)S2)c(=O)[nH]c1=O (racemic) |  | > 100 | > 100 |
| COC(=O)[C@@]1(CO)C=C[C@H](n2cc(C)c(=O)[nH]c2=O)S1 (racemic) |  | > 100 | > 100 |
| Cc1cn([C@H]2C=C[C@@](C#N)(CO)S2)c(=O)[nH]c1=O (racemic) |  | 7.6 | > 100 |
| Cc1cn([C@H]2C=C[C@](CO)(C(N)=O)S2)c(=O)[nH]c1=O (racemic) |  | > 100 | > 100 |
| C=C[C@@]1(CO)C=C[C@H](n2cc(C)c(=O)[nH]c2=O)S1 (racemic) |  | > 100 | > 100 |
| C#C[C@@]1(CO)C=C[C@H](n2cc(C)c(=O)[nH]c2=O)S1 (stereo in doubt; (+)-29) | > 20 |  | > 100 |
| C#C[C@@]1(CO)C=C[C@H](n2cc(C)c(=O)[nH]c2=O)S1 (stereo in doubt; (-)-29) | 0.37 |  |  |
| C#C[C@@]1(CO)C=C[C@H](n2cc(C)c(=O)[nH]c2=O)O1 [CENSAVUDINE] |  | 0.06 | > 100 |
| Cc1cn([C@H]2C=C[C@@H](CO)O2)c(=O)[nH]c1=O [STAVUDINE] |  | 0.51 | > 100 |
